According to ChEMBL document CHEMBL5705902, “Role of G Protein-Coupled Receptor Kinases 2 and 3 in μ-Opioid Receptor Desensitization and Internalization” (Mol Pharmacol, 2015):
The source made the active and inactive calls. The rule behind the calls is not given here.

What was measured:
[1] = molecular target: MAP/microtubule affinity-regulating kinase 3 (Homo sapiens) (UniProt P27448); assay: Inhibition of human MARK3 assessed as remaining activity at 1 uM in presence of 32ATP relative to control
Procedure, shortened: (§1)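 Express panel of 52 purified human kinases run in vitro. Kinase activity was measured directly by a radioactive filter-binding assay with ³²ATP, at ATP levels at or below each kinase's calculated Km for ATP. The compound was tested at 1 μM. Each assay was run in duplicate, and activity is given as the mean percentage (with S.D.) of activity without inhibitor.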

[2] = molecular target: Mu-type opioid receptor (Rattus norvegicus) (UniProt P33535); assay: Inhibition of HA-tagged rat MOPr in HEK293 cells assessed as prevention in DAMGO induced MOPr phosphorylation at Thr379 level at 30 uM preincubated for 30 mins by western blot analysis; assay type: functional, cell-based
Target sequence in this assay (P33535 whole entry): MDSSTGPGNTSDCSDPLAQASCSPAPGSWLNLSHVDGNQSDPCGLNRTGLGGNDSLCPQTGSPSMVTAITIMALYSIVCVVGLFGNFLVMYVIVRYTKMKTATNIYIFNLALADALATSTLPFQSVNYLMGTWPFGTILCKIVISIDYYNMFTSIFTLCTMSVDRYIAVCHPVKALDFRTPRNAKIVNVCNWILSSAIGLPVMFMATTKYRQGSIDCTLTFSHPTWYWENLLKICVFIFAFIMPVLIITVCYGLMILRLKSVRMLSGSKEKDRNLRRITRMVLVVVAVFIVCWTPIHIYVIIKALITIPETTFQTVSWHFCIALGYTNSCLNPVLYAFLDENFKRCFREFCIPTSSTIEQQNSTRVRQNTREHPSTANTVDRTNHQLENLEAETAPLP

[3] = molecular target: Mu-type opioid receptor (Rattus norvegicus) (UniProt P33535); assay: Inhibition of MOPr desensitization in wistar rat LC neuron cells assessed as reduction in the Met-Enk induced desensitization at 30 uM incubated for 15 mins before in the presence of amlexanox; assay type: functional, cell-based
Target sequence in this assay (P33535 whole entry): as above

[4] = molecular target: Tyrosine-protein kinase BTK (Homo sapiens) (UniProt Q06187); assay: Inhibition of human BTK assessed as remaining activity at 1 uM in presence of 32ATP relative to control
Procedure, shortened: (§2)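 Express screen of 52 purified human kinases run as a radioactive filter-binding assay with 32ATP, at 1 μM inhibitor. ATP was at or below each kinase's calculated Km. Activity is given as percent of the activity without inhibitor. Run in duplicate; mean with S.D.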

[5] = molecular target: Tyrosine-protein kinase Lck (Homo sapiens) (UniProt P06239); assay: Inhibition of human Lck assessed as remaining activity at 1 uM in presence of 32ATP relative to control; procedure, shortened: as §1
[6] = molecular target: Ephrin type-A receptor 2 (Homo sapiens) (UniProt P29317); assay: Inhibition of human EPHA2 assessed as remaining activity at 1 uM in presence of 32ATP relative to control; procedure, shortened: as §1
[7] = molecular target: Dual specificity tyrosine-phosphorylation-regulated kinase 1A (Homo sapiens) (UniProt Q13627); assay: Inhibition of human DYRK1A assessed as remaining activity at 1 uM in presence of 32ATP relative to control; procedure, shortened: as §2
[8] = molecular target: Dual specificity protein kinase TTK (Homo sapiens) (UniProt P33981); assay: Inhibition of human TTK assessed as remaining activity at 1 uM in presence of 32ATP relative to control; procedure, shortened: as §1
[9] = molecular target: Mitogen-activated protein kinase 1 (Homo sapiens) (UniProt P28482); assay: Inhibition of human ERK2 assessed as remaining activity at 1 uM in presence of 32ATP relative to control; procedure, shortened: as §1
[10] = molecular target: Serine/threonine-protein kinase N2 (Homo sapiens) (UniProt Q16513); assay: Inhibition of human PRK2 at 1 uM in presence of 32ATP relative to control; procedure, shortened: as §1
[11] = molecular target: Mitogen-activated protein kinase kinase kinase 11 (Homo sapiens) (UniProt Q16584); assay: Inhibition of human MLK3 assessed as remaining activity at 1 uM in presence of 32ATP relative to control; procedure, shortened: as §1
[12] = molecular target: G protein-coupled receptor kinase 3 (Homo sapiens, UniProt P35626); assay: Inhibition of human GRK3 in the presence of ATP
[13] = molecular target: Mu-type opioid receptor (Rattus norvegicus) (UniProt P33535); assay: Inhibition of MOPr desensitization (unknown origin) assessed as reduction in the DAMGO induced desensitization at 3 to 30 uM incubated for 15 mins; details: dose 3-30 µM
Target sequence in this assay (P33535 whole entry, looked up): as the sequence (P33535 whole entry) above

[14] = molecular target: RAC-alpha serine/threonine-protein kinase (Homo sapiens) (UniProt P31749); assay: Inhibition of human PKBa assessed as remaining activity at 1 uM in presence of 32ATP relative to control; procedure, shortened: as §1
[15] = molecular target: Mitogen-activated protein kinase 3 (Homo sapiens) (UniProt P27361); assay: Inhibition of human ERK1 assessed as remaining activity at 1 uM in presence of 32ATP relative to control; procedure, shortened: as §1
Sequence of Mitogen-activated protein kinase 3 (Homo sapiens) (P27361 whole entry): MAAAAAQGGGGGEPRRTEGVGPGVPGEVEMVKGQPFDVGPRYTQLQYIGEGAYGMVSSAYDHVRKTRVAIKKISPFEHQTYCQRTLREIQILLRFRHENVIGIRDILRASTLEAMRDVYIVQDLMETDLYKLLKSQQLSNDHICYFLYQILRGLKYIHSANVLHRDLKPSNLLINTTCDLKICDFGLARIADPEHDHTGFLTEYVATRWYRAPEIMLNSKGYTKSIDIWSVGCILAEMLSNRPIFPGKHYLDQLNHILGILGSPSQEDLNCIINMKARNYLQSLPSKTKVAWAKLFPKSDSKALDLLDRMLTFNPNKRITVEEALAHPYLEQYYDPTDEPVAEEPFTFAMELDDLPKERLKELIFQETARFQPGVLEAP

Sequence of MAP/microtubule affinity-regulating kinase 3 (Homo sapiens) (P27448 whole entry, looked up): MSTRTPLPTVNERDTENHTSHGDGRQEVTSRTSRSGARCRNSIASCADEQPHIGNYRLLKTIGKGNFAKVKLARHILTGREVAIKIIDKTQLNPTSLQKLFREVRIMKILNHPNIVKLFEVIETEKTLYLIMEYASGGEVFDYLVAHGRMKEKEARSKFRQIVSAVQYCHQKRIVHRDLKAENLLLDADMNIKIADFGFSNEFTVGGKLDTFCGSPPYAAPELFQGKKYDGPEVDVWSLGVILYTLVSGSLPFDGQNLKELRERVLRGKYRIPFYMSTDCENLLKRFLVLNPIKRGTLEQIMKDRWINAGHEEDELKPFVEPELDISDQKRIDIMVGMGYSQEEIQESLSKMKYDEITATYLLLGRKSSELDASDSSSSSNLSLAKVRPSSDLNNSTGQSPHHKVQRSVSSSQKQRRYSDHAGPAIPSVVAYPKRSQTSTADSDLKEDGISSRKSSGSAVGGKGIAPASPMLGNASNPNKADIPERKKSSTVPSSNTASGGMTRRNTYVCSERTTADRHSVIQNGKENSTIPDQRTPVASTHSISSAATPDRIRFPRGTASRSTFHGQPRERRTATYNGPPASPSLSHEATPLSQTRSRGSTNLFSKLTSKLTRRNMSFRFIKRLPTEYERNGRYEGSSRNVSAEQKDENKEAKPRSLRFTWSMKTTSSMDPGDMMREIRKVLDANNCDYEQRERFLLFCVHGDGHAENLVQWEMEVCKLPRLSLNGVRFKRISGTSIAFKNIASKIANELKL
Sequence of Serine/threonine-protein kinase N2 (Homo sapiens) (Q16513 whole entry, looked up): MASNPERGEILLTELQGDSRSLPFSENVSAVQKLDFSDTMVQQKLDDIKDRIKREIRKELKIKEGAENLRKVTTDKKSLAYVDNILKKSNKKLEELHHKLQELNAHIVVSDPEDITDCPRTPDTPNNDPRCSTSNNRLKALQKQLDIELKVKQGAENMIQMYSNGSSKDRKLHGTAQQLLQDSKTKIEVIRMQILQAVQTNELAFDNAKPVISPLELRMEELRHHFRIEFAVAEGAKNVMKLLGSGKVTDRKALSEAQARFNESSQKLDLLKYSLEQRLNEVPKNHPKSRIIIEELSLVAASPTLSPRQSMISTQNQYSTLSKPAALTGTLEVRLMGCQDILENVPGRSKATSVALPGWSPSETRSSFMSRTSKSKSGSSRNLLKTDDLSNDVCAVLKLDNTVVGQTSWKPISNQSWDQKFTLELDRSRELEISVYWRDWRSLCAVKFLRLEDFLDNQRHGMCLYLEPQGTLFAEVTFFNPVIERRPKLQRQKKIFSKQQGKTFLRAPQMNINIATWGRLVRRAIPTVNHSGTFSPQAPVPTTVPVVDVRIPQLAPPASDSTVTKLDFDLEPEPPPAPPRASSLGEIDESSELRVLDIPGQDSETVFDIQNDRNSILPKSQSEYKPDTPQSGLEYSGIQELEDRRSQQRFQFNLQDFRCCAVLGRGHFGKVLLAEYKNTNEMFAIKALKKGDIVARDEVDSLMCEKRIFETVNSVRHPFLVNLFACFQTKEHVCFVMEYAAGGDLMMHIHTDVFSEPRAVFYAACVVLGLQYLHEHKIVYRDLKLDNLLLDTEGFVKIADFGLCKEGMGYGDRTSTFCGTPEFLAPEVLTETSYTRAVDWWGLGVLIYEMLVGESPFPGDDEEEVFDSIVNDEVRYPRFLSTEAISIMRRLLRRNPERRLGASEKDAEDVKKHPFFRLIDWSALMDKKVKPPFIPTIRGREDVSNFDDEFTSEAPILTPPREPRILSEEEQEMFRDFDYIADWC
Sequence of Mitogen-activated protein kinase 1 (Homo sapiens) (P28482 whole entry): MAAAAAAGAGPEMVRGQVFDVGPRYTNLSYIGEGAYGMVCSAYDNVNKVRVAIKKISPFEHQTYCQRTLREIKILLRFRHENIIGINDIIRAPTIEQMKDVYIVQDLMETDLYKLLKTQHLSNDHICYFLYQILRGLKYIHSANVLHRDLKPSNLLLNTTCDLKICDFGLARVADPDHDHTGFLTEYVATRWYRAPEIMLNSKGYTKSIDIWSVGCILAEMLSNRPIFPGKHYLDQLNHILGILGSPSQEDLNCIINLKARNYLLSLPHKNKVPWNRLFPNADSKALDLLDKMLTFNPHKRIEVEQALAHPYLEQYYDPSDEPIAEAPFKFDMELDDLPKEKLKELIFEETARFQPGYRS
Sequence of Dual specificity protein kinase TTK (Homo sapiens) (P33981 whole entry): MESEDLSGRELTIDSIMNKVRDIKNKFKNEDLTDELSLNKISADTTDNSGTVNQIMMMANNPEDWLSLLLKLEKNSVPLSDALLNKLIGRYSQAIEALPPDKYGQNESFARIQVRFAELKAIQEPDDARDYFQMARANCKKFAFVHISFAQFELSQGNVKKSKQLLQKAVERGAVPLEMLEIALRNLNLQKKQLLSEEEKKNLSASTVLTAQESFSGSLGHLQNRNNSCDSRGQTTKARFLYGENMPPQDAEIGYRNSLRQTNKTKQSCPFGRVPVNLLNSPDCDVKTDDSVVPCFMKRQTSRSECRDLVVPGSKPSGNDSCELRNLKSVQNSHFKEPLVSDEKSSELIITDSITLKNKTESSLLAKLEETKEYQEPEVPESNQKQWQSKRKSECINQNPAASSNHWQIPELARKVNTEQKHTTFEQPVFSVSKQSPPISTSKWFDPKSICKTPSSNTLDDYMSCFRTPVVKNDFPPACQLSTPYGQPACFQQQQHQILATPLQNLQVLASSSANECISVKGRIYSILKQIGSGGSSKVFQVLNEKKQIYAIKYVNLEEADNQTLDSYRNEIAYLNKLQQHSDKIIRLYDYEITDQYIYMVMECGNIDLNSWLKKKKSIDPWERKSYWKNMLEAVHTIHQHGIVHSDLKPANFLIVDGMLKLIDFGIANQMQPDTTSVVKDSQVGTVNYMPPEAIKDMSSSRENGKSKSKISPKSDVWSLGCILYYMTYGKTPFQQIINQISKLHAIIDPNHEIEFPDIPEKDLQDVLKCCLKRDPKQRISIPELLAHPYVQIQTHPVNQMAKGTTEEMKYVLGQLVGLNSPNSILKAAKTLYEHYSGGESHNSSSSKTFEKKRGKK
Sequence of Tyrosine-protein kinase Lck (Homo sapiens) (P06239 2-509 limits assumed): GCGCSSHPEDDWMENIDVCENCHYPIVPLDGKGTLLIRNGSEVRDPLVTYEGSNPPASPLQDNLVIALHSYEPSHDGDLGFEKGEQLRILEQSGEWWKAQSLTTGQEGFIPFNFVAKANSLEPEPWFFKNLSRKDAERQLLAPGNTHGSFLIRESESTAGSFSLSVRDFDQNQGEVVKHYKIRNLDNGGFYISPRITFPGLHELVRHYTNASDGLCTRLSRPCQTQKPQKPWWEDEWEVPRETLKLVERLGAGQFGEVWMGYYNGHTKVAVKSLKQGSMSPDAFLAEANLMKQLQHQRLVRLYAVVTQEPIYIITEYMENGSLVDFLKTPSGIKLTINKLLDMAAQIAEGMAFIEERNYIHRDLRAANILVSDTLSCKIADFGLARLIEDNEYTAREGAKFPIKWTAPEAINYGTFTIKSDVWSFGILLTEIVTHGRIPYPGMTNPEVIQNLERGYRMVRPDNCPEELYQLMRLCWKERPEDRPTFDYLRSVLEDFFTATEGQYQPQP
Sequence of Tyrosine-protein kinase BTK (Homo sapiens) (Q06187 whole entry): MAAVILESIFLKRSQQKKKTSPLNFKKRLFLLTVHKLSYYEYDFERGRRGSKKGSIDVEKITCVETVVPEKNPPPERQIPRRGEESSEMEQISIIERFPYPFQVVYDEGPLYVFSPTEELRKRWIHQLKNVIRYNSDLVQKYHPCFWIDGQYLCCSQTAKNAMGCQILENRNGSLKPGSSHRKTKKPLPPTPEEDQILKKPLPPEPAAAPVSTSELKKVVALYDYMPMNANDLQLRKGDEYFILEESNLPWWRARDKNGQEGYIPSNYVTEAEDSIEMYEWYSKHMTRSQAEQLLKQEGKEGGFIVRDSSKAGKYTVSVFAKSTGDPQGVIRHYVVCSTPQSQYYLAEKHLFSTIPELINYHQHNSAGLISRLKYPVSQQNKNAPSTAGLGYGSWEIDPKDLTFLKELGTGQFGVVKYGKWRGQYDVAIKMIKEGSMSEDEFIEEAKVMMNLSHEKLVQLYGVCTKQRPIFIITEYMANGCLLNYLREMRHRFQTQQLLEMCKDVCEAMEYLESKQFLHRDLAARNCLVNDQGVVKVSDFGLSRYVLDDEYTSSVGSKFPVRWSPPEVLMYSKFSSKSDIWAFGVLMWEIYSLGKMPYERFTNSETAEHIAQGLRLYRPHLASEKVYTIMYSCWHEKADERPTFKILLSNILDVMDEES

Cn1c(CNc2cccc(C(=O)NCc3ccccc3C(F)(F)F)c2)nnc1-c1ccncc1
Activity [1]: 92% | inhibition [2]: Active | inhibition [3]: inactive | Activity [4]: 72% | Activity [5]: 94% | Activity [6]: 85% | Activity [7]: 112% | Activity [8]: 89% | Activity [9]: 81% | inhibition [10]: 93% | Activity [11]: 86% | IC50 [12]: 290 nM | inhibition [13]: Active | Activity [14]: 83% | Activity [15]: 83%
